Data reported in PMC2818876 (Journal of the American Chemical Society, 2010).

Assays:
SK-Mel-2 cells = assay: Cellular uptake and distribution by confocal Raman microscopy of live cells; assay type: cell-based, Human; conditions: data not shown
[1] = Circular dichroism spectroscopy, secondary structure in water/TFE solutions; assay type: physicochemical; conditions: 40 μM peptide, 25 °C, CDPro (average of CONTINLL, SELCON3, CDSSTR)
Outline: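 Stock 20 mM in water (pH 7), stored at 4°C for ≤10 days and quantified by A280 (ε280 = 11,000 M−1.cm−1). CD recorded in a 1 mm quartz cell over 180–250 nm at 100 nm/min with 1 s response, 40 μM peptide, 25 °C. Eight scans averaged and background-corrected for water/TFE. Fractions from the CDPro SP37A reference set.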

α-helix structure (CD modeling) ([1]; 100% TFE): 25%
Random coil character (CD modeling) ([1]; 100% water): 54%
α-helix structure (CD modeling) ([1]; 100% water): 3%
β-strand structure (CD modeling) ([1]; 100% water): 21%
SMILES: CC[C@H](C)[C@H](NC(=O)[C@H](CCCCN)NC(=O)[C@@H](NC(=O)[C@H](CCC(N)=O)NC(=O)[C@@H](N)CCCNC(=N)N)[C@@H](C)CC)C(=O)N[C@@H](Cc1c[nH]c2ccccc12)C(=O)N[C@@H](Cc1ccccc1)C(=O)N[C@@H](CCC(N)=O)C(=O)N[C@@H](CC(N)=O)C(=O)N[C@@H](CCCNC(=N)N)C(=O)N[C@@H](CCCNC(=N)N)C(=O)N[C@@H](CCSC)C(=O)N[C@@H](CCCCN)C(=O)N[C@@H](Cc1c[nH]c2ccccc12)C(=O)N[C@@H](CCCCN)C(=O)N[C@@H](CCCCN)C(N)=O [penetratin-Fh]
Peptide uptake by cells at 4°C (SK-Mel-2 cells; 4°C, confocal Raman microscopy): did not observe peptide uptake
Concentration dependence of the rate of accumulation in cell nuclei (SK-Mel-2 cells; range 25–300 μM, RT): only weakly dependent on concentration
